Measurements pooled from the literature.
Compare with care: the assays were run in different laboratories.
Target: Muscle, skeletal receptor tyrosine-protein kinase (MUSK, Homo sapiens, UniProt O15146)
Sequence (O15146 24-869, as in one of the studies): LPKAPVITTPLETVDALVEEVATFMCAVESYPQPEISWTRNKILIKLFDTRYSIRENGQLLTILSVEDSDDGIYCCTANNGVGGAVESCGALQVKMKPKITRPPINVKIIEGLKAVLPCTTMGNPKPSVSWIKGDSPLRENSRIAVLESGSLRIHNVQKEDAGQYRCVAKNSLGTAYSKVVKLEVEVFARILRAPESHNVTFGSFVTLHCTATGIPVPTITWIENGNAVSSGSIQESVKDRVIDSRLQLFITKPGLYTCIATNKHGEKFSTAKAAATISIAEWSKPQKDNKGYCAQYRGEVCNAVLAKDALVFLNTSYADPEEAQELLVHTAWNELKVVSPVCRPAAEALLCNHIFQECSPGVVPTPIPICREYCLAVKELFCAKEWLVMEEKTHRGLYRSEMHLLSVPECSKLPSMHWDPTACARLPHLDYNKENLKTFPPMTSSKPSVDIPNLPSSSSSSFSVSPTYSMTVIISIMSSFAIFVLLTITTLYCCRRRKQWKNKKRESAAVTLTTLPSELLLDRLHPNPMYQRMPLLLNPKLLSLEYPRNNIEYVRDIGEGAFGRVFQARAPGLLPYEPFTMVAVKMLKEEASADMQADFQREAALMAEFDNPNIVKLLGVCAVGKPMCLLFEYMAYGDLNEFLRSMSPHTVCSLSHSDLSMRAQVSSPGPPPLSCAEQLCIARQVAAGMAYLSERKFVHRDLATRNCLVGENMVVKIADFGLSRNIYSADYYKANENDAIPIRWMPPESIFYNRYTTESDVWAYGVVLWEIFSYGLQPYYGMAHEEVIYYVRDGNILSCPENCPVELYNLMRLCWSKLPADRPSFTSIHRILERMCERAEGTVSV

CNC(=O)c1cc2c(Oc3ccc(NC(=O)C4(C(=O)Nc5ccc(F)cc5)CC4)cc3)ccnc2cc1OC — inhibition (enzyme activity; inhibitor; radiometric; 1 µM): 70%
COc1cc(C)c(Sc2cnc(NC(=O)c3ccc(N4CCN(CCCCCCCNC(=O)COc5cccc6c5C(=O)N(C5CCC(=O)NC5=O)C6=O)CC4)cc3)s2)cc1C(=O)N1CCN(C(C)=O)CC1 (stereo not shown) — inhibition (cell-free assay; 1 µM): > 90%
CC(C)(O)[C@H]1CC[C@H](Nc2ccc3ncc(-c4cccc(C(F)(F)F)c4)n3n2)CC1 — remaining activity (enzyme activity; inhibitor; 1 µM): 23.7%
CNC(=O)c1cc(Oc2ccc(NC(=O)Nc3ccc(Cl)c(C(F)(F)F)c3)cc2)ccn1 — inhibition (enzyme activity; inhibitor; 10 µM): 100%
CCC(=N\O)/C(C)=C/c1ccc(F)cc1 — remaining binding (cell-free assay; competition with immobilised ligand; 1 µM): 90%
COc1cc2ncnc(Nc3ccc(Oc4ccccc4)cc3C)c2cc1OC — inhibition (enzyme activity; inhibitor; 1 µM): 4%
CCCS(=O)(=O)Nc1ccc(F)c(C(=O)c2c[nH]c3ncc(-c4ccc(Cl)cc4)cc23)c1F — inhibition (enzyme activity; inhibitor; 1 µM): < 10%
Cc1cnc(NC2CCOCC2)nc1-n1cnc(C(=O)NC(CN)c2cc(F)cc(Cl)c2)c1 (stereo not shown) — remaining activity (enzyme activity; inhibitor; radiometric; 1 µM): 97%
O=C1Nc2ccc(Cl)cc2C1=Cc1cc(Cl)c(O)c(Cl)c1 — remaining signal (cell-free assay; 0.5 µM): 65.5%
O=C(Nc1cnn(-c2csc(C(=O)NC3COC3)c2)c1)Nc1c(F)cccc1Cl — remaining activity (enzyme activity; inhibitor; 5 µM): 86.8%
CCCOc1ccc(OC)c(F)c1C(=O)c1ccc(C(=O)N[C@@H]2CNC[C@H]2NC(=O)c2ccc3[nH]ncc3c2)cc1 — remaining activity (enzyme activity; inhibitor; 10 µM): -1%
Cc1ccc(Nc2nccc(N(C)c3ccc4c(C)n(C)nc4c3)n2)cc1S(N)(=O)=O — inhibition (enzyme activity; inhibitor; 10 µM): 97%
C[C@@H]1CN(c2cc(-c3nn(C)c4ccc(OC5(C)CC5)cc34)ncn2)C[C@H](C)O1 — remaining binding (cell-free assay; competition with immobilised ligand; 1 µM): 92%
Cc1cc(NC(=O)c2cccc3cc(-c4cccc5[nH]nc(N)c45)ccc23)ccc1F — activity vs control (enzyme activity; inhibitor; 0.1 µM): 99%
NS(=O)(=O)c1cc(NC(=O)Cc2ccccc2)ccc1Oc1cccc(Cl)c1 — remaining binding (cell-free assay; competition with immobilised ligand; 1 µM): 100%
COc1cc2c(N3CCN(C(=O)Nc4ccc(OC(C)C)cc4)CC3)ncnc2cc1OCCCN1CCCCC1 — remaining signal (cell-free assay; 0.5 µM): 99.6%
CC/C(=N\NC(=O)NCc1cccc(O)c1)c1ccc(O)c(C)c1O — inhibition (enzyme activity; inhibitor; 0.1 µM): -3.4%
O=C(NCCCC1CCCCC1)c1ccc(CNC(=O)c2cnn(-c3ccccc3)c2C(F)(F)F)cc1 — remaining binding (cell-free assay; competition with immobilised ligand; 0.1 µM): 100%
CCN(CC)CCNC(=O)c1c(C)[nH]c(/C=C2\C(=O)Nc3ccc(F)cc32)c1C — inhibition (enzyme activity; inhibitor; 0.3 µM): 98%
CC(=O)Nc1c(C(C)=O)c(=O)n(C)c2nc(-c3ccc(Cl)cc3Cl)c(-c3ccc(Cl)cc3)cc12 — remaining binding (cell-free assay; competition with immobilised ligand; 1 µM): 100%
O=C1NC(=O)c2cc(Nc3ccc(F)cc3)c(Nc3ccc(F)cc3)cc21 — remaining signal (cell-free assay; 0.5 µM): 90.2%
O=C(Nc1cccnn1)N1CC(C/C=C/c2cncc(Oc3ccc(C(F)(F)F)cn3)n2)C1 — remaining binding (cell-free assay; competition with immobilised ligand; 1 µM): 97%
Cc1ccc(C(=O)Nc2ccc(CN3CCN(C)CC3)c(C(F)(F)F)c2)cc1C#Cc1cnc2cccnn12 — remaining activity (enzyme activity; inhibitor; 23.5 nM): 8%
CC(=O)N1CCC(c2ccc(C(=O)NC(=N)N)cc2C(F)(F)F)CC1 — remaining binding (cell-free assay; competition with immobilised ligand; 1 µM): 100%
CC(C)(C)c1nc(-c2cccc(NS(=O)(=O)c3c(F)cccc3F)c2F)c(-c2ccnc(N)n2)s1 — remaining activity (enzyme activity; inhibitor; radiometric; 1 µM): 113%
